Screens (PubChem BioAssay)
An excerpt weighted towards active compounds, which were near 3.1% of everything screened.
HSF1 inhib: HSF1 inhibition; NIH3T3-HGL HSE-luciferase, MG132-induced, luminescence 8 h; active compounds read low; activity change, negative = inhibition, % at 7.5 µM (by protocol); 0.77% of 300,000 active; AID 2098;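 active = more than half of replicate wells show activity change below -50%, luminescence cut by over half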;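 also: luciferase reports HSF-1 transcriptional activity via heat shock element; 0% = median of DMSO wells and -100% = zero luminescence signal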
HSP90 inh: blocks HSP90-mediated luciferase refolding in reticulocyte lysate | AID 1789 | inhibition, % at 5.6 µM | 0.91% of 290,000 active | Rabbit reticulocyte lysate, luciferase refolding luminescence, 3 h;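 active = inhibition above the screen-wide mean plus 3 SD, computed separately per campaign, cut at about 16% in these data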;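 also: 0% = DMSO wells and 100% = 60 µM geldanamycin wells; inhibitors lower the luminescence because luciferase stays unfolded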
HSF1 activator: increases HSF-1 driven luciferase reporter signal. NIH3T3-HGL HSF-1 luciferase reporter, MG132, 8 h; 100% = twice DMSO control signal. activation, % at 9 µM. 1.7% of 300,000 active;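 active = mean replicate activation of at least 50% with a set share of replicates each reaching 50%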;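 also: 0% = median of the neutral control wells and 100% = twice that signal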
Tb hexokinase: blocks Trypanosoma brucei hexokinase 1 activity; inhibition, % at 10 µM; 0.11% of 220,000 active; recombinant TbHK1, G6PDH-coupled NADH A340;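 active = inhibition of 50% or more in the single-dose primary screen; inactive = inhibition below 50%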
Hsp70 act: switches on Hsp70 transcription | AID 1203 | 0.04% of 200,000 active | HeLa Hsp70 promoter luciferase reporter, luminescence; scaled: vehicle 0, proteasome-inhibitor control 100% | activation, % at 10 µM;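 active = activation above the mean across all tested compounds plus 3 SD, cutoff set per campaign, cut at about 5.5% in these data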;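 also: 100% = MG132 at 30 µM as the positive control and 0% = DMSO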
HKDC1 inhibitor: blocks human hexokinase HKDC1 activity; Q2TB90; recombinant HKDC1, G6PDH/diaphorase resazurin coupled fluorescence; inhibition, % at 20 µM; 0.16% of 340,000 active;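 active = inhibition above about 35% when tested at 20 µM, limit read from the data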;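 also: plate controls were DMSO wells with enzyme for no effect and DMSO wells lacking enzyme for full effect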
Target sequence (Q2TB90 whole entry, looked up): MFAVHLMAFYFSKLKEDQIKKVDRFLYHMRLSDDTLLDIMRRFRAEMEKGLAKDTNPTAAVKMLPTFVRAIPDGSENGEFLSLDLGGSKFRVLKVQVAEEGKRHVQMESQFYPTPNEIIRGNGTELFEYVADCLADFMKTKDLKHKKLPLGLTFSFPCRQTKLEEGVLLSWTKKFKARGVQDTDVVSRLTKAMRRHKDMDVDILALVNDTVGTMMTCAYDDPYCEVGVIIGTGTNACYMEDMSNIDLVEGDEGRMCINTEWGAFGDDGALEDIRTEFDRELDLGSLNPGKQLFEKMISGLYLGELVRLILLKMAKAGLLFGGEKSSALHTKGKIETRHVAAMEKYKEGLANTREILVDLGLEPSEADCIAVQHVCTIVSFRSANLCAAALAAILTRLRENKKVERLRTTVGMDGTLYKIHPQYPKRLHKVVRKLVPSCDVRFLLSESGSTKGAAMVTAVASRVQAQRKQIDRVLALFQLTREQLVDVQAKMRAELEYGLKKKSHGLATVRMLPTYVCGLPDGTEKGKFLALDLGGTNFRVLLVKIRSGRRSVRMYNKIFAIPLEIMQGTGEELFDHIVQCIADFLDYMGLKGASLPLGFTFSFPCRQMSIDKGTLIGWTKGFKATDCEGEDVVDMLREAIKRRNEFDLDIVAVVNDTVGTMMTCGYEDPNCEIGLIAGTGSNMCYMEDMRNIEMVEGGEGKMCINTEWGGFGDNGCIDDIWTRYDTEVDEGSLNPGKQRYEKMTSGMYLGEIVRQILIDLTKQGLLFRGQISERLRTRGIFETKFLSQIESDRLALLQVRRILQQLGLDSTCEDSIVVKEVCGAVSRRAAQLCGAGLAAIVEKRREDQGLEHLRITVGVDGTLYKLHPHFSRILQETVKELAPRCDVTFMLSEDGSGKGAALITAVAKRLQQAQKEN
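Test system: recombinant HKDC1 (HK5) hexokinase enzyme, produced in-house / Doses: 20 µM test compound, 1% DMSO / Timing: 90 min, room temperature / Detection: G6PDH/diaphorase-coupled fluorescence, 1 mM NADP, 100 µM resazurin, 525/613 nm / Control set: DMSO wells with and without enzyme mix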
* = called active by the depositor; nt = no result given.

SMILES	HSF1 inhib	HSP90 inh	HSF1 activator	Tb hexokinase	Hsp70 act	HKDC1 inhibitor
COc1ccc(CN(C)CC(=O)Nc2cccc(S(=O)(=O)N3CCCC3)c2)cc1F	nt	nt	nt	nt	nt	-1
O=C(O)c1cn(-c2ccccc2)nc1C(=O)O	-6	4	-6	0	0	4
Cc1cc(OC(C)C(=O)NC(Cc2c[nH]c3ccc(O)cc23)C(=O)O)c2c(C)c(C)c(=O)oc2c1 (configuration not stated)	-6	-7	-4	nt	nt	7
O=C(Nc1ccc(Cl)c(Cl)c1)NC1CCS(=O)(=O)C1 (configuration not stated)	-1	5	7	nt	nt	-4
CN(C(=O)c1cccc(S(=O)(=O)N2CCOCC2)c1)c1c(N)n(Cc2ccccc2)c(=O)[nH]c1=O	nt	nt	nt	nt	nt	1
CN(C=O)c1ccc(CSc2ccccc2)cc1	nt	nt	nt	nt	nt	-9
Cc1ccc(C)c(S(=O)(=O)Nc2ccc(O)c(C(=O)O)c2)c1	-5	8	-10	5	0	-5
CCOC(=O)c1c(C)[nH]c(C(=O)CSc2ccccc2)c1C	27	8	59*	5	0	3
CC(=O)c1ccc(N(C(=O)c2ccco2)C(C(=O)NC2CCCC2)c2ccc(N3CCOCC3)cc2)cc1 (configuration not stated)	35	2	69*	0	1	-7
COc1n[nH]c(C(=O)Nc2nc3ccccc3s2)c1[N+](=O)[O-]	-65*	-4	-69	-2	0	-1
O=[N+]([O-])c1c(Nc2cccc(O)c2)cc(Cl)c2nonc12	163	0	164*	nt	nt	12
COc1cc(OC)cc(C(=O)OCC(=O)c2cc(C)n(CC3CCCO3)c2C)c1 (configuration not stated)	nt	nt	nt	nt	nt	-3
C=CCn1c(=O)c2ccccc2n2c(SCC(=O)Nc3sc(C)c(CC)c3C(=O)OCC)nnc12	20	-5	54*	31	0	7
CC(=O)N(C(C)=O)n1c(/C=C/c2cccc([N+](=O)[O-])c2)nc2ccccc2c1=O	5	5	3	1	0	7
CSc1nsc(SCC(=O)NCc2ccc(C)cc2)n1	-79*	-5	-84	nt	nt	-3
CN1CCN(Cc2cccc(Oc3ccccc3)c2)CC1	-1	7	-2	-2	0	-15
O=C(NCC(=O)N(c1ccc(F)cc1)C(C(=O)NC1CCCC1)c1ccncc1)c1ccco1 (configuration not stated)	1	0	-10	nt	nt	-3
CCCNC(=O)C1CCN(S(=O)(=O)c2ccc3[nH]c(=O)ccc3c2)CC1	-2	35*	12	nt	nt	10
CCOc1ccc(NC(=O)C2CCN(C(=O)C3CC(=O)N(c4ccc(C)cc4)C3)CC2)cc1 (configuration not stated)	-6	4	-8	nt	nt	-7
COc1ccc(N2CCC(CNC(=S)Nc3cccc(C)c3)C2)cc1 (configuration not stated)	-9	1	-3	15	0	-6
CCOC(=O)c1ccc(N2Cc3ccccc3C2=NC(=O)c2cccc([N+](=O)[O-])c2)cc1	30	nt	68*	nt	nt	0
O=[N+]([O-])c1ccccc1S(=O)(=O)Nc1ccn(Cc2c(F)cccc2Cl)n1	3	1	-9	nt	nt	1
CCOc1ccc(NC(=O)c2ccco2)cc1	18	9	19	-3	0	-8
Cc1ccc(OCC(=O)Nc2ccc3c(c2)nc(CCN2CCCCC2)n3C)cc1	61	0	76*	nt	nt	5
CC(=NNC(=S)N1CCN(c2ccccn2)CC1)c1ccccn1	nt	nt	nt	nt	nt	-21
SMILES	HSF1 inhib	HSP90 inh	HSF1 activator	Tb hexokinase	Hsp70 act	HKDC1 inhibitor
O=C(Cc1ccc(NC(=O)C2CCN(C(=O)C3CCC3)CC2)cc1)Nc1ccc(C(=O)N2CCOCC2)cc1	nt	nt	nt	nt	nt	-6
O=C(/C=C/c1ccco1)Nc1ccc(N2CCCC2)cc1	33	-3	64*	-3	0	14
O=C(NNC(=O)c1cc2cc(Br)ccc2oc1=O)c1ccc(O)cc1	-4	-3	-9	-3	0	-3
CCNC(=S)NNC(=O)c1cc(-c2cccc(OC)c2)nc2ccccc12	4	-1	-7	-12	0	-9
COc1ccccc1NC(=S)N=Nc1c(O)[nH]c2ccc(Br)cc12	78	3	86*	-13	nt	-11
Cc1ccc(C(=O)C(C)OC(=O)c2ccccc2[N+](=O)[O-])cc1 (configuration not stated)	51	6	87*	25	0	8
O/N=C/c1ccc(OCc2ccccc2)c(Cl)c1	39	0	58*	1	0	17
COc1ccc(NC(=O)CSc2c3c(nc4ccccc24)CCCC3)c(OC)c1	63	3	70*	-11	0	-4
